Laboratory results: ChEMBL document CHEMBL4000256, “Light-Regulated NO Release as a Novel Strategy To Overcome Doxorubicin Multidrug Resistance” (ACS Med Chem Lett, 2017)

How the values were obtained:
[1] = molecular target: T1, Broad substrate specificity ATP-binding cassette transporter ABCG2 (Homo sapiens, UniProt Q9UNQ0); test: Inhibition of BCRP in 7 mW/cm'2 irradiated human M14 cells assessed as reduction in ATPase activity at 5 uM measured after 20 mins in presence of doxorubicin by immunoblotting
T1 sequence (Q9UNQ0 whole entry): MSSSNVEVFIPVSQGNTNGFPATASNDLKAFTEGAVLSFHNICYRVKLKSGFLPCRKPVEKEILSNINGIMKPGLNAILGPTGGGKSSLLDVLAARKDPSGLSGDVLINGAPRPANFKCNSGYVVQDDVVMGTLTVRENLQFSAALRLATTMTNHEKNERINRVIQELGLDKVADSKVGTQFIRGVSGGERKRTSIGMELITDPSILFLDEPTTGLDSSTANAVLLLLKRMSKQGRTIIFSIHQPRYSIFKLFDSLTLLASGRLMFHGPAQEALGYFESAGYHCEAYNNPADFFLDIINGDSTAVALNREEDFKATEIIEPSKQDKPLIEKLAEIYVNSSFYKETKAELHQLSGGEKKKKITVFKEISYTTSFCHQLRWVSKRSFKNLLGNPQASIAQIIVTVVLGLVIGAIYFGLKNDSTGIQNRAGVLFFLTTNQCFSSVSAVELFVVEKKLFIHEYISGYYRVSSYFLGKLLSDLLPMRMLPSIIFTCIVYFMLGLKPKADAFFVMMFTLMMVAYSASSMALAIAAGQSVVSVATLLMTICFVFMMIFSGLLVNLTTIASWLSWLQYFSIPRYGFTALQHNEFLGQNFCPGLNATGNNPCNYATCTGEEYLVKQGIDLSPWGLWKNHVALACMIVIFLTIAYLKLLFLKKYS
How it was run: (§1)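 M14 melanoma cells held 20 min at room temperature in PBS under 400 nm light (7 mW/cm2) with 5 μM compound, alone or with equimolar doxorubicin. Transporter ATPase activity then measured; n = 3.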

[2] = molecular target: T2, ATP-binding cassette sub-family C member 4 (Homo sapiens, UniProt O15439); test: Inhibition of MRP4 in 7 mW/cm'2 irradiated human M14 cells assessed as reduction in ATPase activity at 5 uM measured after 20 mins in presence of doxorubicin by immunoblotting; how it was run: as §1
T2 sequence (O15439 whole entry): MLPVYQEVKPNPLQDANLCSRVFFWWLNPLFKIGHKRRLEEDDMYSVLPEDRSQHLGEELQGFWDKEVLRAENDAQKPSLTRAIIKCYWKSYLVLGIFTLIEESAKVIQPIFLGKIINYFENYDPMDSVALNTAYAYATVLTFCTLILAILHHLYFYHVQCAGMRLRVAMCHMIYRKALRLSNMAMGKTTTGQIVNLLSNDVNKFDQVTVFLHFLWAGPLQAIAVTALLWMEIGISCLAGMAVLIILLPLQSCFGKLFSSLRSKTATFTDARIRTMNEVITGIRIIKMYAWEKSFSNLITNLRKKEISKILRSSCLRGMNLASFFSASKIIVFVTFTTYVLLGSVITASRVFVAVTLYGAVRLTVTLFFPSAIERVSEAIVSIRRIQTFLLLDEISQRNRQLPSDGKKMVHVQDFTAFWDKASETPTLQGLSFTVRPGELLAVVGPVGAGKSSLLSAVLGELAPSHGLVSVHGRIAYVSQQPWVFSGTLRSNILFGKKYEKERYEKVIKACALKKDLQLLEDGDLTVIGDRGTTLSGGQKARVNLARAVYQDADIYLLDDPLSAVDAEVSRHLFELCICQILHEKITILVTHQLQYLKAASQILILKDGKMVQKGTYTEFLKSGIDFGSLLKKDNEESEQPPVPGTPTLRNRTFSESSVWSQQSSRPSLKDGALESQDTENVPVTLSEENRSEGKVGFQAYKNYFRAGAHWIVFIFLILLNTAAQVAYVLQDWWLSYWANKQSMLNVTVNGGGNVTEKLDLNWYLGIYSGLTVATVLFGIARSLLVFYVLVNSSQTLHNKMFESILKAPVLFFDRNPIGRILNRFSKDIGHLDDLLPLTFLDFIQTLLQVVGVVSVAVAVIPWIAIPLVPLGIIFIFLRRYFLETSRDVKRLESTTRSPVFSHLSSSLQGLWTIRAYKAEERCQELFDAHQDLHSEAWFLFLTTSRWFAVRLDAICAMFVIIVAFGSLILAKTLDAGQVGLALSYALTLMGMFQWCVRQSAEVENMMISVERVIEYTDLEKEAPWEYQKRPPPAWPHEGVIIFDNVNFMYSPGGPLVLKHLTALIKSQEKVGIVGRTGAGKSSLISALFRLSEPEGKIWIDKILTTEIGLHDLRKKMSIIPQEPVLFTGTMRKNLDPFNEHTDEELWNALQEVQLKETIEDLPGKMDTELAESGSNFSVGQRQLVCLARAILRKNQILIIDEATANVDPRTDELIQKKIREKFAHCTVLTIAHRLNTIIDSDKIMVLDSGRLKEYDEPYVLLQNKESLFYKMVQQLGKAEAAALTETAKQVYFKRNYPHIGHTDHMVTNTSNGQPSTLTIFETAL

With `NCCCNc1ccc([N+](=O)[O-])c(C(F)(F)F)c1` the “inhibition (INH)” value [1] was “Active” and the “inhibition (INH)” value [2] was “Active”.
